Published values from different studies.
Lines come from different studies, so protocols differ.
Target: Interleukin-1 receptor-associated kinase 4 (IRAK4, Homo sapiens, UniProt Q9NWZ3)
Sequence (Q9NWZ3 1-460, as in one of the studies): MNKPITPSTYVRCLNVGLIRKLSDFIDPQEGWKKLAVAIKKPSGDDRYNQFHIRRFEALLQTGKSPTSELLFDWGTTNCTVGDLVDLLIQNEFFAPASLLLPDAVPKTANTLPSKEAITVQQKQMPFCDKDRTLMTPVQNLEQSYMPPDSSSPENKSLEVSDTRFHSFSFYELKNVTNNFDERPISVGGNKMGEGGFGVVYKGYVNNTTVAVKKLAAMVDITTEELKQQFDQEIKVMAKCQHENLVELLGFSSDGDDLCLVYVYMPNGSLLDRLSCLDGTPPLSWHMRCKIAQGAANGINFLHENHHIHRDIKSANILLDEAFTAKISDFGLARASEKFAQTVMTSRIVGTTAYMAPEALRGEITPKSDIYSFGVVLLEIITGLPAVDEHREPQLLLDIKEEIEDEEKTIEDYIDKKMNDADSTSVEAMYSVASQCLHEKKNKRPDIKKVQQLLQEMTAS

Structure (SMILES) | assay | setting | remaining binding [%]
O=C(NCC1CCOCC1)c1n[nH]cc1NC(=O)c1c(F)cccc1F | binding, competition with immobilised ligand | 1 µM | 100
COc1ncc2cc3ccccc3nc2c1C#N | cell-free assay, competition with immobilised ligand | 5 µM | 97
O=C(NCCCN1CCOCC1)c1ccc(Nc2nccc(-c3cc4ccccc4s3)n2)cc1 | binding, competition with immobilised ligand | 1 µM | 75
O=C(NCc1ncc(C(F)(F)F)cc1Cl)c1ccc2c(c1)C1(CCS(=O)(=O)CC1)[C@H](C1CC1)N2S(=O)(=O)c1ccc(F)cc1 | cell-free assay, competition with immobilised ligand | 1 µM | 100
Cc1cnn2ncc(-c3ccnc(N(C)C)n3)c2c1 | binding | 1 µM | 100
O=C(NCCCC1CCCCC1)c1ccc(CNC(=O)c2cnn(-c3ccccc3)c2C(F)(F)F)cc1 | cell-free assay, competition with immobilised ligand | 0.1 µM | 100
O=C(c1ccc(Nc2ncc(Cl)c(-c3cc4ccccc4s3)n2)cc1)N1CCC(N2CCCC2)CC1 | binding, competition with immobilised ligand | 1 µM | 57
Nc1ncc2c(n1)-c1c([nH]c3ccc(C#CC4CC4)cc13)CCCC2 | binding, competition with immobilised ligand | 1 µM | 86
C[C@H]1CCN(c2nccc(-c3cnn4ncccc34)n2)C1 | binding | 1 µM | 73
O=C(c1ccc(Nc2nccc(-c3cc4ccccc4s3)n2)cc1)N1CCC(N2CCCC2)CC1 | binding, competition with immobilised ligand | 1 µM | 100
COc1cnc(Nc2cccc(S(N)(=O)=O)c2)nc1N1CCN(c2ccccc2)C(=O)C1 | binding, competition with immobilised ligand | 1 µM | 88
CN(C)c1nccc(-c2cnn3ncccc23)n1 | binding | 1 µM | 73
CCS(=O)(=O)c1cc2cc(C[C@@](O)(CC(C)(C)c3ccc(F)cc3C(N)=O)C(F)(F)F)[nH]c2cn1 | cell-free assay, competition with immobilised ligand | 1 µM | 100
CN(C)c1ncc(F)c(-c2cnn3ncccc23)n1 | binding | 1 µM | 69
CCOC(=O)c1cc2cc(-c3cc(C(=O)NCc4ccc(C(=O)O)cc4)nn3C)ccc2[nH]1 | cell-free assay, competition with immobilised ligand | 0.1 µM | 91
CN(c1nccc(-c2cnn3ncccc23)n1)C1CC1 | binding | 1 µM | 100
CN([C@@H]1CCc2c(CC(=O)O)c3cc(S(C)(=O)=O)ccc3n2C1)S(=O)(=O)c1ccc(F)cc1 | cell-free assay, competition with immobilised ligand | 1 µM | 95
CN(CCCC(F)(F)F)c1nccc(-c2cnn3ncccc23)n1 | binding | 1 µM | 100
C[C@H](c1ccnc(Nc2nc3ccc(-c4cc(N(C)C)ncn4)cc3[nH]2)c1)N1CCN(C(=O)CC(F)(F)F)CC1 | cell-free assay, competition with immobilised ligand | 0.1 µM | 100
c1cncc(-c2cccc(Nc3nccc(NC4CCCCC4)n3)c2)c1 | binding, competition with immobilised ligand | 10 µM | 34
